Consider 2 molecules from paper PMC8742637 (Clinical and Translational Science, 2021).

Where two headings read alike, the source gives them in different places.

Series [1] is classed as in vivo. The following applies: human, plasma, po, 10 mg. The gist of the method:
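Single-center, randomized, open-label, three-period, six-sequence crossover in healthy volunteers. Each drug was given alone and with the other as a single oral dose after a 10-h fast. Blood was sampled to 72 h, and washout was at least 21 days. Plasma was analysed by LC-MS with stable isotope-labeled internal standards. Noncompartmental parameters: AUC0-T by linear trapezoidal rule, AUC∞ = AUC0-T + Clast/λz.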

Series [2] can be described thus: Study 3: safety, treatment-emergent adverse events. The series is classed as in vivo, human. Particulars: BISO 10 mg, RAMI 10 mg alone or together, % of subjects in the Safety population in each treatment group.
Series [3] in a line: Bioequivalence studies 1 and 2: PK summary across both treatments and studies. The series is classed as in vivo, human. Summed up:
(§1)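 Single-center, randomized, open-label, laboratory-blinded, two-period, two-sequence crossover in healthy volunteers. Each subject got one oral dose of the fixed-dose combination or the co-administered reference tablets with ~240 ml water after a 10-h fast. Washout was at least 21 days. Parent drugs were measured in plasma by LC-MS after protein precipitation. Noncompartmental analysis used actual times, with t½ = ln(2)/λz.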

Series [4] is classed as in vivo. Particulars: human, plasma, oral, 5 mg. Summed up:
as §1

The format of series [5] is in vivo, human. The gist of the method:
as §1

On to `CC(C)NCC(O)COc1ccc(COCCOC(C)C)cc1` (stereo not drawn) [BISO, bisoprolol], for which, in series [1], the AUC(0-inf) (in general, the area under the concentration-time curve extrapolated to infinity) amounted to 777 ng·h/mL; the AUC(0-t) – broadly, exposure summed from dosing to a finite time, without extrapolation to infinity – came out at 732 ng·h/mL; the highest level (Cmax) was 42.6 ng/mL; the Tmax (commonly the time from dosing to the highest level) was 2.33 h. Further, the half-life (in general, how long it takes for the measured level to halve) in series [1] is 672 min. Moreover, in series [2], the “Subjects with at least one drug‐related TEAE” value is reported as 4 (13.8) n (%). Further, the “time after dosing at which BISO peak concentrations were achieved” value in series [3] (across both treatments, studies 1 and 2, BISO 10 mg single oral dose, fasting) came to 2.33 h. Moreover, the half-life in series [3] (human, plasma, oral) lay within 640 to 654 min.

As to `CCOC(=O)[C@H](CCc1ccccc1)N[C@@H](C)C(=O)N1[C@H](C(=O)O)C[C@@H]2CCC[C@@H]21` [RAMI, ramipril], the half-life in series [4] was 83.4 to 101 min. Also, in series [5] (Study 1, expected 32%), the “observed ISCV (intrasubject coefficient of variation) for Cmax” value stood at 36%. The molecule further had a half-life in series [5] (human, plasma, oral, 10 mg) of 130 to 139 min. In series [1], the AUC(0-inf) came to 18.1 ng·h/mL, the AUC(0-t) amounted to 17.1 ng·h/mL, the concentration peaked (Cmax) at 24.1 ng/mL and the Tmax worked out at 0.5 h. Besides, the half-life in series [1] was 122 min. The “Subjects with at least one drug‐related TEAE” value in series [2] was 3 (10.7) n (%). For the same molecule, the “median time to ramipril peak concentration” value in series [3] (across both treatments and studies 1 and 2) stood at 0.50 h.
